Results from different studies.
Each line is one published result; the experiments were not run side by side.
Target: Muscarinic acetylcholine receptor M3 (CHRM3, Homo sapiens, UniProt P20309)
Tested at: 10 µM

SMILES	test	inhibition
CC(C)N1CCC[C@H]1CNC(=O)c1cn(C2CCCC2)c(=O)c2c1c1ccccc1n2C	ligand displacement, radioligand	12%
COCc1c(-c2cc3cc(C)cc(OC)c3s2)c2c(N)ncnn2c1CN1CCNC(=O)C1	ligand displacement, radioligand	0%
Cc1ccccc1Oc1cc(-n2c(=O)cc(C(F)(F)F)[nH]c2=O)c2ccccc2c1Cl	ligand displacement	-16.2%
CN1CC[C@@]2(C)c3cc(OC(=O)Nc4ccccc4)ccc3N(C)[C@@H]12	ligand displacement, radioligand	3.1%
Clc1ccc2c(C3CCN(CCc4c[nH]c5ccccc45)CC3)c[nH]c2c1	ligand displacement, radioligand	61%
c1ccc(C(NCCNC(c2ccccc2)c2ccccc2)c2ccccc2)cc1	cell-free assay	11%
CCN(CC)CCCC[C@H](NC(=O)[C@H](CC(C)C)NC(=O)[C@H](C)NC(=O)[C@H](Cc1ccccc1)NC(=O)c1ccc(C(C)(C)C)cc1)C(=O)N[C@@H](CO)C(=O)OC	ligand displacement, radioligand	7%
COc1ccc(C(=O)NCc2cc(C(C)C)no2)cc1OC1CCN(C)CC1	ligand displacement, radioligand	26%
CCC(=NO)C(C)=Cc1ccc(F)c(C)c1	ligand displacement	-5.75%
C[C@H](C(=O)N[C@H]1COc2ccccc2[C@@H]1S(C)(=O)=O)c1ccc(F)cc1	cell-free assay	12%
